Key:
[1] = Selectivity index, ratio of CC50 for cytotoxicity against Balb/c mouse peritoneal macrophages to IC50 for antileishmanial activity against Leishmania amazonensis MHOM/BR/77/LTB0016 promastigotes; assay type: toxicity; conditions: read-out: Ratio CC50/IC50
Procedure, shortened: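 SI calculated as macrophage CC50 divided by promastigote IC50. Both values come from 72 h assays: macrophages in RPMI at 37 °C and promastigotes in Schneider's medium at 26 °C with resazurin read-out.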

Leishmania amazonensis [2] = test: Antileishmanial activity against Leishmania amazonensis MHOM/BR/77/LTB0016 amastigotes infected in Balb/c mouse peritoneal macrophages after 72 hrs by hematological dye based light microscopic method; assay type: functional, organism-based; conditions: MHOM/BR/77/LTB0016, 72 h
Procedure, shortened: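 Resident BALB/c peritoneal macrophages plated at 1×10^6/mL in RPMI, 1 h at 37 °C in 5% CO2, non-adherent cells washed off. Infected with stationary-phase promastigotes at 3:1 parasite/macrophage for 4 h, free parasites washed off, compounds added for 72 h. Slides stained with hematological dye, infected cells and amastigotes counted in at least 100 macrophages per sample. IC50 by nonlinear regression. Three independent experiments.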

[3] = Cytotoxicity against Balb/c mouse peritoneal macrophages assessed as reduction in cell viability after 72 hrs by resazurin assay; assay type: cell-based, Peritoneal macrophage
Procedure, shortened: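 Peritoneal cells collected by lavage in RPMI 1640 with 10% HIFCS, 2 mM L-glutamine, 1 mM pyruvate, streptomycin and penicillin. Adjusted to 1.0×10^6 cells/mL, plated in triplicate, 1 h at 37 °C in 5% CO2, non-adherent cells washed off. […] Three independent experiments, mean ± SD.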

Leishmania amazonensis [4] = test: Antileishmanial activity against Leishmania amazonensis MHOM/BR/77/LTB0016 promastigotes after 72 hrs by resazurin dye based assay; assay type: functional, organism-based; conditions: MHOM/BR/77/LTB0016, 72 h
Procedure, shortened: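 Promastigotes grown in Schneider's insect medium with 10% HIFCS, started at 1.0×10^6 cells/mL with or without a range of compound concentrations, 26 °C for 72 h. Viability read by resazurin. IC50 by logarithmic regression. Three independent experiments in triplicate, mean ± SD.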

[5] = Solubility of the compound in Schneider's insect medium supplemented with 10% HIFCS; assay type: physicochemical
[6] = Solubility of the compound in RPMI 1640 medium; assay type: physicochemical

Compound `CC1(Cc2ccccc2)CC(S(=O)(=O)c2ccc(F)cc2)=C(c2ccc(/C(N)=N/O)cc2)O1` (stereo unspecified) has a selectivity ratio [1] of 18.9, an IC50 (Leishmania amazonensis [2]) of 7.9 µM and a CC50 at 72 h [3] of 102 µM. It also gave an IC50 (Leishmania amazonensis [4]) of 5.4 µM.

`CCC1(CC)CC(S(=O)(=O)c2ccc(F)cc2)=C(c2ccc(/C(N)=N/O)cc2)O1` gave a selectivity ratio [1] of 3, a CC50 at 72 h [3] of 91.4 µM and an IC50 (Leishmania amazonensis [4]) of 30.2 µM.

In the case of `CC1(Cc2cccc(/C(N)=N/O)c2)CC(S(=O)(=O)c2ccc(F)cc2)=C(c2ccc(/C(N)=N/O)cc2)O1` (stereo unspecified), the solubility [5] is reported as “Insoluble”, the CC50 at 72 h [3] is reported as 50.2 µM and the IC50 (Leishmania amazonensis [4]) is reported as > 100 µM.

For `CC1(Cc2ccc([N+](=O)[O-])cc2)CC(S(=O)(=O)c2ccc(F)cc2)=C(c2ccc(/C(N)=N/O)cc2)O1` (stereo unspecified), the selectivity ratio [1] was 5.8, the CC50 at 72 h [3] was 97.4 µM and the IC50 (Leishmania amazonensis [4]) was 16.7 µM.

For `Cc1ccccc1CC1(C)CC(S(=O)(=O)c2ccc(F)cc2)=C(c2ccc(/C(N)=N/O)cc2)O1` (stereo unspecified), the selectivity ratio [1] was 37, the IC50 (Leishmania amazonensis [2]) was 7.2 µM and the CC50 at 72 h [3] was 77.6 µM. The IC50 (Leishmania amazonensis [4]) was 2.1 µM.

`Cc1cccc(CC2(C)CC(S(=O)(=O)c3ccc(F)cc3)=C(c3ccc(/C(N)=N/O)cc3)O2)c1` (stereo unspecified) gave a selectivity ratio [1] of 19.9, an IC50 (Leishmania amazonensis [2]) of 6.7 µM and a CC50 at 72 h [3] of 112 µM. For the same compound, the IC50 (Leishmania amazonensis [4]) was 5.6 µM.

Work on `CC1(Cc2ccccc2Br)CC(S(=O)(=O)c2ccc(F)cc2)=C(c2ccc(/C(N)=N/O)cc2)O1` (stereo unspecified) yielded a selectivity ratio [1] of 12, an IC50 (Leishmania amazonensis [2]) of 9.3 µM and a CC50 at 72 h [3] of 109 µM. It also gave an IC50 (Leishmania amazonensis [4]) of 9.1 µM.

Compound `CC1(Cc2ccccc2C(F)(F)F)CC(S(=O)(=O)c2ccc(F)cc2)=C(c2ccc(/C(N)=N/O)cc2)O1` (stereo unspecified) has a selectivity ratio [1] of 21.9, an IC50 (Leishmania amazonensis [2]) of 10.2 µM and a CC50 at 72 h [3] of 105 µM. For the same compound, the IC50 (Leishmania amazonensis [4]) was 4.8 µM.

For `N/C(=N\O)c1ccc(C2=C(S(=O)(=O)c3ccc(F)cc3)CC3(CCCCC3)O2)cc1`, the selectivity ratio [1] was 1.9, the CC50 at 72 h [3] was 92.9 µM and the IC50 (Leishmania amazonensis [4]) was 49.5 µM.

In the case of `CC1(Cc2cccc([N+](=O)[O-])c2)CC(S(=O)(=O)c2ccc(F)cc2)=C(c2ccc(/C(N)=N/O)cc2)O1` (stereo unspecified), the selectivity ratio [1] is reported as 7.5, the CC50 at 72 h [3] is reported as 86.6 µM and the IC50 (Leishmania amazonensis [4]) is reported as 11.6 µM.

In the case of `CC1(Cc2cccc(CO)c2)CC(S(=O)(=O)c2ccc(F)cc2)=C(c2ccc(/C(N)=N/O)cc2)O1` (stereo unspecified), the solubility [6] is reported as “Insoluble”, the solubility [5] is reported as “Insoluble” and the CC50 at 72 h [3] is reported as > 100 µM. The IC50 (Leishmania amazonensis [4]) was > 100 µM.

With `CC1(Cc2ccc(CO)cc2)CC(S(=O)(=O)c2ccc(F)cc2)=C(c2ccc(/C(N)=N/O)cc2)O1` (stereo unspecified) the solubility [6] was “Insoluble”, the solubility [5] was “Insoluble” and the CC50 at 72 h [3] was > 100 µM. The IC50 (Leishmania amazonensis [4]) was > 100 µM.

For `CC1(Cc2ccc(C(F)(F)F)cc2)CC(S(=O)(=O)c2ccc(F)cc2)=C(c2ccc(/C(N)=N/O)cc2)O1` (stereo unspecified), the selectivity ratio [1] was 12.6, the IC50 (Leishmania amazonensis [2]) was > 20 µM and the CC50 at 72 h [3] was 103 µM. For the same compound, the IC50 (Leishmania amazonensis [4]) was 8.2 µM.

`CC1(Cc2cc(C(F)(F)F)cc(C(F)(F)F)c2)CC(S(=O)(=O)c2ccc(F)cc2)=C(c2ccc(/C(N)=N/O)cc2)O1` (stereo unspecified) showed a selectivity ratio [1] of 8, a CC50 at 72 h [3] of 43.1 µM and an IC50 (Leishmania amazonensis [4]) of 5.4 µM.

For `COc1ccc(CC2(C)CC(S(=O)(=O)c3ccc(F)cc3)=C(c3ccc(/C(N)=N/O)cc3)O2)cc1` (stereo unspecified), the selectivity ratio [1] was > 4.2, the solubility [6] was “Insoluble” and the CC50 at 72 h [3] was > 100 µM. It also gave an IC50 (Leishmania amazonensis [4]) of 24 µM.

Compound `CC1(Cc2ccc(-c3ccccc3)c(F)c2)CC(S(=O)(=O)c2ccc(F)cc2)=C(c2ccc(/C(N)=N/O)cc2)O1` (stereo unspecified) has a selectivity ratio [1] of 2, a CC50 at 72 h [3] of 24.5 µM and an IC50 (Leishmania amazonensis [4]) of 12.2 µM.

With `CC1(Cc2ccc(-c3ccccc3)cc2)CC(S(=O)(=O)c2ccc(F)cc2)=C(c2ccc(/C(N)=N/O)cc2)O1` (stereo unspecified) the selectivity ratio [1] was 2.3, the CC50 at 72 h [3] was 33.9 µM and the IC50 (Leishmania amazonensis [4]) was 14.8 µM.

With `CC1(Cc2ccc(/C(N)=N/O)cc2)CC(S(=O)(=O)c2ccc(F)cc2)=C(c2ccc(/C(N)=N/O)cc2)O1` (stereo unspecified) the solubility [5] was “Insoluble”, the CC50 at 72 h [3] was 42.2 µM and the IC50 (Leishmania amazonensis [4]) was > 100 µM.

In the case of `CC1(Cc2cccc(C(F)(F)F)c2)CC(S(=O)(=O)c2ccc(F)cc2)=C(c2ccc(/C(N)=N/O)cc2)O1` (stereo unspecified), the selectivity ratio [1] is reported as 7.4, the CC50 at 72 h [3] is reported as 49.8 µM and the IC50 (Leishmania amazonensis [4]) is reported as 6.7 µM.

In the case of `Cc1ccc(CC2(C)CC(S(=O)(=O)c3ccc(F)cc3)=C(c3ccc(/C(N)=N/O)cc3)O2)cc1` (stereo unspecified), the selectivity ratio [1] is reported as 2.3, the CC50 at 72 h [3] is reported as 54.4 µM and the IC50 (Leishmania amazonensis [4]) is reported as 23.2 µM.

With `CC1(Cc2ccccc2)CC(S(=O)(=O)c2ccc(F)cc2)=C(c2cccc(/C(N)=N/O)c2)O1` (stereo unspecified) the selectivity ratio [1] was > 2.7, the solubility [6] was “Insoluble” and the CC50 at 72 h [3] was > 200 µM. For the same compound, the IC50 (Leishmania amazonensis [4]) was 74.7 µM.

With `COc1cc(CC2(C)CC(S(=O)(=O)c3ccc(F)cc3)=C(c3ccc(/C(N)=N/O)cc3)O2)cc(OC)c1OC` (stereo unspecified) the selectivity ratio [1] was 2, the CC50 at 72 h [3] was 92.3 µM and the IC50 (Leishmania amazonensis [4]) was 45.6 µM.

For `CC1(C/C=C/c2ccc(C(F)(F)F)cc2)CC(S(=O)(=O)c2ccc(F)cc2)=C(c2ccc(/C(N)=N/O)cc2)O1` (stereo unspecified), the selectivity ratio [1] was 2.6, the CC50 at 72 h [3] was 43.9 µM and the IC50 (Leishmania amazonensis [4]) was 17.2 µM.

In the case of `N=C(N)c1ccc(OCCCCCOc2ccc(C(=N)N)cc2)cc1` [PENTAMIDINE], the selectivity ratio [1] is reported as 1.5 and the IC50 (Leishmania amazonensis [4]) is reported as 5.7 µM.

Reference: ChEMBL document CHEMBL4196020, “Original antileishmanial hits: Variations around amidoximes” (Eur J Med Chem, 2018)
